Test results reported in ChEMBL document CHEMBL1155415, “Synthesis, characterization, and in vitro antimicrobial activities of 5-alkenyl/hydroxyalkenyl-2-phenylamine-1,3,4-oxadiazoles and thiadiazoles” (2010).
Converted amounts (≈) assume the structure as drawn.

Tests used:
Assay type in all cases: functional
Candida albicans [1] = assay: Antifungal activity against Candida albicans after 48 hrs by disk diffusion method
Procedure, shortened: (§1)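 Agar well diffusion with compounds in DMSO. The dish was lawned with a saline spore suspension, excess decanted, and dried 1 h at 37 °C. Wells were punched. Read-out: inhibition zone in mm. Griseofulvin served as standard and DMSO as negative control.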

Aspergillus fumigatus [2] = assay: Ratio of MFC to MIC for Aspergillus fumigatus
Procedure, shortened: (§2)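 MFC: 0.1 ml from each MIC tube was spread on agar and colonies were counted after 48 h at 35 °C. MFC is the lowest concentration killing 99.9% of the inoculum. The MFC/MIC ratio was then calculated to classify activity as fungistatic or fungicidal.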

Talaromyces marneffei [3] = assay: Ratio of MFC to MIC for Penicillium marneffei; procedure, shortened: as §2
Pseudomonas aeruginosa [4] = assay: Antibacterial activity against Pseudomonas aeruginosa ATCC 27853 after 24 hrs by disc diffusion method
Procedure, shortened: (§3)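 Agar disc diffusion. A standard inoculum of […] c.f.u./ml (0.5 McFarland) was spread evenly on agar. 6 mm Whatman no. 1 paper discs, dry-heat sterilized (140 °C, 1 h), were soaked in test compound and placed on nutrient agar. Plates were inverted and incubated 24 h at 37 °C. Read-out: diameter of the inhibition zone.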

Escherichia coli [5] = assay: Antibacterial activity against Escherichia coli ATCC 25922 after 18 to 24 hrs
Pseudomonas aeruginosa [6] = assay: Antibacterial activity against Pseudomonas aeruginosa ATCC 27853 after 18 to 24 hrs
Streptococcus pyogenes [7] = assay: Antibacterial activity against Streptococcus pyogenes after 24 hrs by two fold dilution technique
Procedure, shortened: (§4)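 Broth dilution MIC. Nutrient broth held log two-fold serial dilutions of compound and was inoculated with about 5 × 10⁵ c.f.u./ml of actively dividing bacteria. Incubation was 24 h at 37 °C, with growth checked visually and spectrophotometrically. MIC is the lowest concentration arresting growth.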

Escherichia coli [8] = assay: Antibacterial activity against Escherichia coli ATCC 25922 after 24 hrs by disc diffusion method; procedure, shortened: as §3
Staphylococcus aureus [9] = assay: Antibacterial activity against Staphylococcus aureus ATCC 25923 after 24 hrs by disc diffusion method; procedure, shortened: as §3
Klebsiella pneumoniae [10] = assay: Antibacterial activity against Klebsiella pneumoniae after 18 to 24 hrs
Aspergillus fumigatus [11] = assay: Antifungal activity against Aspergillus fumigatus after 48 hrs by disk diffusion method; procedure, shortened: as §1
Streptococcus pyogenes [12] = assay: Antibacterial activity against Streptococcus pyogenes after 18 to 24 hrs
Klebsiella pneumoniae [13] = assay: Antibacterial activity against Klebsiella pneumoniae after 24 hrs by disc diffusion method; procedure, shortened: as §3
Talaromyces marneffei [14] = assay: Antifungal activity against Penicillium marneffei after 48 hrs by two fold dilution technique
Procedure, shortened: (§5)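 Broth MIC. Broth with log two-fold serial dilutions of compound was inoculated with about 1.6 × 10⁴–6 × 10⁴ c.f.u./ml of fungus and incubated 48 h at 35 °C. MIC is the lowest concentration arresting fungal growth.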

Staphylococcus aureus [15] = assay: Antibacterial activity against Staphylococcus aureus ATCC 25923 after 24 hrs by two fold dilution technique; conditions: ATCC 25923, 24 h; procedure, shortened: as §4
[16] = system: Trichophyton mentagrophytes; assay: Antifungal activity against Trichophyton mentagrophytes after 48 hrs by two fold dilution technique; procedure, shortened: as §5
Streptococcus pyogenes [17] = assay: Antibacterial activity against Streptococcus pyogenes after 24 hrs by disc diffusion method; procedure, shortened: as §3
Candida albicans [18] = assay: Ratio of MFC to MIC for Candida albicans; procedure, shortened: as §2
Aspergillus fumigatus [19] = assay: Antifungal activity against Aspergillus fumigatus after 48 hrs by two fold dilution technique; procedure, shortened: as §5
Candida albicans [20] = assay: Antifungal activity against Candida albicans after 48 hrs by two fold dilution technique; procedure, shortened: as §5
[21] = system: Trichophyton mentagrophytes; assay: Antifungal activity against Trichophyton mentagrophytes after 48 hrs by disk diffusion method; procedure, shortened: as §1
Pseudomonas aeruginosa [22] = assay: Antibacterial activity against Pseudomonas aeruginosa ATCC 27853 after 24 hrs by two fold dilution technique; conditions: ATCC 27853, 24 h; procedure, shortened: as §4
Staphylococcus aureus [23] = assay: Antibacterial activity against Staphylococcus aureus ATCC 25923 after 18 to 24 hrs
Escherichia coli [24] = assay: Antibacterial activity against Escherichia coli ATCC 25922 after 24 hrs by two fold dilution technique; conditions: ATCC 25922, 24 h; procedure, shortened: as §4
Klebsiella pneumoniae [25] = assay: Antibacterial activity against Klebsiella pneumoniae after 24 hrs by two fold dilution technique; procedure, shortened: as §4
Talaromyces marneffei [26] = assay: Antifungal activity against Penicillium marneffei after 48 hrs by disk diffusion method; procedure, shortened: as §1
[27] = system: Trichophyton mentagrophytes; assay: Ratio of MFC to MIC for Trichophyton mentagrophytes; procedure, shortened: as §2

CCCCCCC(O)C/C=C\CCCCCCCc1nnc(Nc2ccccc2)s1 (configuration not stated)
diameter of the inhibition zone (DIZ) (Candida albicans [1]): 25.1 mm | Ratio (Aspergillus fumigatus [2]): 4 | Ratio (Talaromyces marneffei [3]): 2 | diameter of the inhibition zone (DIZ) (Pseudomonas aeruginosa [4]): 29.2 mm | MBC (Escherichia coli [5]): 12.5 µg/mL (≈ 29.1 µM) | MBC (Pseudomonas aeruginosa [6]): 12.5 µg/mL (≈ 29.1 µM) | MIC (Streptococcus pyogenes [7]): 6.25 µg/mL (≈ 14.5 µM) | diameter of the inhibition zone (DIZ) (Escherichia coli [8]): 25.5 mm | diameter of the inhibition zone (DIZ) (Staphylococcus aureus [9]): 21.6 mm | MBC (Klebsiella pneumoniae [10]): 6.25 µg/mL (≈ 14.5 µM) | diameter of the inhibition zone (DIZ) (Aspergillus fumigatus [11]): 22.4 mm | MBC (Streptococcus pyogenes [12]): 12.5 µg/mL (≈ 29.1 µM) | diameter of the inhibition zone (DIZ) (Klebsiella pneumoniae [13]): 22.7 mm | MFC (Talaromyces marneffei [14]): 50 µg/mL (≈ 116 µM) | MIC (Talaromyces marneffei [14]): 25 µg/mL (≈ 58.2 µM) | MIC (Staphylococcus aureus [15]): 6.25 µg/mL (≈ 14.5 µM) | MFC [16]: 25 µg/mL (≈ 58.2 µM) | MIC [16]: 12.5 µg/mL (≈ 29.1 µM) | diameter of the inhibition zone (DIZ) (Streptococcus pyogenes [17]): 22.9 mm | Ratio (Candida albicans [18]): 2 | MFC (Aspergillus fumigatus [19]): 50 µg/mL (≈ 116 µM) | MIC (Aspergillus fumigatus [19]): 12.5 µg/mL (≈ 29.1 µM) | MFC (Candida albicans [20]): 25 µg/mL (≈ 58.2 µM) | MIC (Candida albicans [20]): 12.5 µg/mL (≈ 29.1 µM) | diameter of the inhibition zone (DIZ) [21]: 18.9 mm | MIC (Pseudomonas aeruginosa [22]): 6.25 µg/mL (≈ 14.5 µM) | MBC (Staphylococcus aureus [23]): 12.5 µg/mL (≈ 29.1 µM) | MIC (Escherichia coli [24]): 6.5 µg/mL (≈ 15.1 µM) | MIC (Klebsiella pneumoniae [25]): 6.25 µg/mL (≈ 14.5 µM) | diameter of the inhibition zone (DIZ) (Talaromyces marneffei [26]): 15.1 mm

CCCCCCCC/C=C\CCCCCCCc1nnc(Nc2ccccc2)o1
diameter of the inhibition zone (DIZ) (Candida albicans [1]): 26.1 mm | Ratio (Aspergillus fumigatus [2]): 2 | Ratio (Talaromyces marneffei [3]): 4 | diameter of the inhibition zone (DIZ) (Pseudomonas aeruginosa [4]): 19.3 mm | Ratio [27]: 2 | MBC (Escherichia coli [5]): 50 µg/mL (≈ 126 µM) | MBC (Pseudomonas aeruginosa [6]): 50 µg/mL (≈ 126 µM) | MIC (Streptococcus pyogenes [7]): 25 µg/mL (≈ 62.9 µM) | diameter of the inhibition zone (DIZ) (Escherichia coli [8]): 17.5 mm | diameter of the inhibition zone (DIZ) (Staphylococcus aureus [9]): 15.3 mm | MBC (Klebsiella pneumoniae [10]): 50 µg/mL (≈ 126 µM) | diameter of the inhibition zone (DIZ) (Aspergillus fumigatus [11]): 23.1 mm | MBC (Streptococcus pyogenes [12]): 25 µg/mL (≈ 62.9 µM) | diameter of the inhibition zone (DIZ) (Klebsiella pneumoniae [13]): 14.9 mm | MFC (Talaromyces marneffei [14]): 25 µg/mL (≈ 62.9 µM) | MIC (Talaromyces marneffei [14]): 6.25 µg/mL (≈ 15.7 µM) | MIC (Staphylococcus aureus [15]): 12.5 µg/mL (≈ 31.4 µM) | MFC [16]: 25 µg/mL (≈ 62.9 µM) | MIC [16]: 12.5 µg/mL (≈ 31.4 µM) | diameter of the inhibition zone (DIZ) (Streptococcus pyogenes [17]): 15.6 mm | Ratio (Candida albicans [18]): 4 | MFC (Aspergillus fumigatus [19]): 12.5 µg/mL (≈ 31.4 µM) | MIC (Aspergillus fumigatus [19]): 6.25 µg/mL (≈ 15.7 µM) | MFC (Candida albicans [20]): 25 µg/mL (≈ 62.9 µM) | MIC (Candida albicans [20]): 6.25 µg/mL (≈ 15.7 µM) | diameter of the inhibition zone (DIZ) [21]: 20.2 mm | MIC (Pseudomonas aeruginosa [22]): 12.5 µg/mL (≈ 31.4 µM) | MBC (Staphylococcus aureus [23]): 50 µg/mL (≈ 126 µM) | MIC (Escherichia coli [24]): 12.5 µg/mL (≈ 31.4 µM) | MIC (Klebsiella pneumoniae [25]): 12.5 µg/mL (≈ 31.4 µM) | diameter of the inhibition zone (DIZ) (Talaromyces marneffei [26]): 15.9 mm

CCCCCC[C@@H](O)C/C=C\CCCCCCCc1nnc(Nc2ccccc2)o1
diameter of the inhibition zone (DIZ) (Candida albicans [1]): 23.3 mm | Ratio (Aspergillus fumigatus [2]): 4 | Ratio (Talaromyces marneffei [3]): 8 | diameter of the inhibition zone (DIZ) (Pseudomonas aeruginosa [4]): 25.6 mm | Ratio [27]: 4 | MBC (Escherichia coli [5]): 25 µg/mL (≈ 60.4 µM) | MBC (Pseudomonas aeruginosa [6]): 50 µg/mL (≈ 121 µM) | MIC (Streptococcus pyogenes [7]): 6.25 µg/mL (≈ 15.1 µM) | diameter of the inhibition zone (DIZ) (Escherichia coli [8]): 22.8 mm | diameter of the inhibition zone (DIZ) (Staphylococcus aureus [9]): 20.2 mm | MBC (Klebsiella pneumoniae [10]): 6.25 µg/mL (≈ 15.1 µM) | diameter of the inhibition zone (DIZ) (Aspergillus fumigatus [11]): 20.7 mm | MBC (Streptococcus pyogenes [12]): 12.5 µg/mL (≈ 30.2 µM) | diameter of the inhibition zone (DIZ) (Klebsiella pneumoniae [13]): 19.7 mm | MFC (Talaromyces marneffei [14]): 100 µg/mL (≈ 242 µM) | MIC (Talaromyces marneffei [14]): 12.5 µg/mL (≈ 30.2 µM) | MIC (Staphylococcus aureus [15]): 6.25 µg/mL (≈ 15.1 µM) | MFC [16]: 50 µg/mL (≈ 121 µM) | MIC [16]: 12.5 µg/mL (≈ 30.2 µM) | diameter of the inhibition zone (DIZ) (Streptococcus pyogenes [17]): 21.2 mm | Ratio (Candida albicans [18]): 4 | MFC (Aspergillus fumigatus [19]): 50 µg/mL (≈ 121 µM) | MIC (Aspergillus fumigatus [19]): 12.5 µg/mL (≈ 30.2 µM) | MFC (Candida albicans [20]): 100 µg/mL (≈ 242 µM) | MIC (Candida albicans [20]): 25 µg/mL (≈ 60.4 µM) | diameter of the inhibition zone (DIZ) [21]: 17.5 mm | MIC (Pseudomonas aeruginosa [22]): 6.25 µg/mL (≈ 15.1 µM) | MBC (Staphylococcus aureus [23]): 12.5 µg/mL (≈ 30.2 µM) | MIC (Escherichia coli [24]): 6.25 µg/mL (≈ 15.1 µM) | MIC (Klebsiella pneumoniae [25]): 6.25 µg/mL (≈ 15.1 µM) | diameter of the inhibition zone (DIZ) (Talaromyces marneffei [26]): 13.9 mm
